# In ChEMBL document CHEMBL1154186, “Synthesis, kinase inhibitory potencies, and in vitro antiproliferative evaluation of new Pim kinase inhibitors” (J Med Chem, 2009):
# Legend:
# [1] = target: Homeodomain-interacting protein kinase 2 (Homo sapiens) (UniProt Q9H2X6); assay: Inhibition of HIPK2 assessed as residual enzyme activity at 10 uM relative to untreated control
# Procedure, shortened: (§1)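 Radiometric filter-binding assay at 21 °C for 30 min. Mix: 50 mM Tris/HCl pH 7.5, 0.1 mM EGTA, 0.1% 2-mercaptoethanol, 10 mM Mg acetate and [γ-33P]ATP (800 cpm/pmol) at 5 µM. Stopped with orthophosphoric acid and spotted on P81. Compound at 10 µM; activity given as % remaining versus no-inhibitor control, duplicates. Kinases human full-length unless noted.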
# [2] = target: T1, Serine/threonine-protein kinase Sgk1 (Homo sapiens) (UniProt O00141); assay: Inhibition of SGK1 assessed as residual enzyme activity at 10 uM relative to untreated control
# T1 sequence (whole entry): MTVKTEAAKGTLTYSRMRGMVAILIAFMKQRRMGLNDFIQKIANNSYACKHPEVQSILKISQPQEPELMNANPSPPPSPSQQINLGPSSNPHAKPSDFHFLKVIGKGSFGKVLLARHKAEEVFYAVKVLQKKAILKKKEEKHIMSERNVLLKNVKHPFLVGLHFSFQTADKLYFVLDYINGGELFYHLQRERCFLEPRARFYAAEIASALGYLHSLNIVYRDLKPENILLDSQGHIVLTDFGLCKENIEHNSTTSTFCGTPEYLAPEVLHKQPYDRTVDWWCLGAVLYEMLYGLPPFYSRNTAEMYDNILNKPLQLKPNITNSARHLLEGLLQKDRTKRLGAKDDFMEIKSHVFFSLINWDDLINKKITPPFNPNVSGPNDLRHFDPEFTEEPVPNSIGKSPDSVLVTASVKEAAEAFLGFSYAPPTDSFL
# Procedure, shortened: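 Buffer Tris/HCl pH 7.5, EGTA and 2-mercaptoethanol. 30 min at 21 °C, compound at 10 µM. P81 filter read-out. Residual activity versus control, duplicates.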
# [3] = Inhibition of PKA assessed as residual enzyme activity at 10 uM relative to untreated control
# Procedure, shortened: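 PKA (5-20 m-units) was assayed in 8 mM Mops pH 7.5 and 0.2 mM EDTA, with LRRASLG at 300 µM and [γ-33P]ATP at 20 µM plus 10 mM Mg acetate, 30 min at 21 °C, then P81 filter capture. Compound at 10 µM; % residual activity versus uninhibited control, duplicates.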
# [4] = target: Glycogen synthase kinase-3 beta (Homo sapiens) (UniProt P49841); assay: Inhibition of GSK3-beta assessed as residual enzyme activity at 10 uM relative to untreated control; procedure, shortened: as §1
# Chain of Glycogen synthase kinase-3 beta (Homo sapiens) (P49841 whole entry, looked up): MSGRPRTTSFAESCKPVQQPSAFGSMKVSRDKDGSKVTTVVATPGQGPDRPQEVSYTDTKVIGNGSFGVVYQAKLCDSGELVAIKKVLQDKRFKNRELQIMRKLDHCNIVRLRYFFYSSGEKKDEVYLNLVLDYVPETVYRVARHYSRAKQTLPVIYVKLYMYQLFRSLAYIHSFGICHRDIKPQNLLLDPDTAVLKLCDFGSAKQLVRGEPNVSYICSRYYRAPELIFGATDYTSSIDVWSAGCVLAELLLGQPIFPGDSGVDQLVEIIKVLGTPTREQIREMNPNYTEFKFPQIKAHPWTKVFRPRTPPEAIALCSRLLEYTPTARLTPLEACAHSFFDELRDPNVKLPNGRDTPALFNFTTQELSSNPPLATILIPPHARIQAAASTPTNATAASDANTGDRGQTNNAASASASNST
# [5] = target: T2, Serine/threonine-protein kinase BRSK2 (Homo sapiens) (UniProt Q8IWQ3); assay: Inhibition of BRSK2 assessed as residual enzyme activity at 10 uM relative to untreated control
# T2 sequence (whole entry): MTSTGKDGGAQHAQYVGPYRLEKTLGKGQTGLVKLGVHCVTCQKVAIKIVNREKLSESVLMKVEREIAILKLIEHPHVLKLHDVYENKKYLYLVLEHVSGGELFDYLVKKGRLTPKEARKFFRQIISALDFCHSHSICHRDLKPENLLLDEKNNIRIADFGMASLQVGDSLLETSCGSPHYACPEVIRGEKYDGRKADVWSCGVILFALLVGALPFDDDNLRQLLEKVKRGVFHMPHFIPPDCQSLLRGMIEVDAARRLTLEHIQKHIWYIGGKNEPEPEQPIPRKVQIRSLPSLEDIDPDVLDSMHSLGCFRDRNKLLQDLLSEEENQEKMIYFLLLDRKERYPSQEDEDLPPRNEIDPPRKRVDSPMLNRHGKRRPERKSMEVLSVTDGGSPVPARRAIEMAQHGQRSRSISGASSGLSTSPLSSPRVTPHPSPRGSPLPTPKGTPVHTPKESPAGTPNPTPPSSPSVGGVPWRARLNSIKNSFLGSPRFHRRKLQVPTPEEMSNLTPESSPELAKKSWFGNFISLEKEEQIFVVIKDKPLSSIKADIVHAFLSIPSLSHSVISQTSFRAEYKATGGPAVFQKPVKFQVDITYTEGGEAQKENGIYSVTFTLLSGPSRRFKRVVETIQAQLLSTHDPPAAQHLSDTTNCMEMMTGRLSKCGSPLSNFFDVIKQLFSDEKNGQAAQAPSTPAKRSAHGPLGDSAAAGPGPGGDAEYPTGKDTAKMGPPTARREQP
# Procedure, shortened: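 Assayed with [γ-33P]ATP at 50 µM and 10 mM Mg acetate in 50 mM Tris/HCl pH 7.5, 0.1 mM EGTA, 0.1% 2-mercaptoethanol, 30 min, 21 °C. Phosphoric acid stop, P81 filter capture. ERK2 and Lck are mouse; AMPK is rat. 10 µM compound; % activity remaining relative to control without inhibitor, duplicates.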
# [6] = target: T3, Inhibitor of nuclear factor kappa-B kinase subunit beta (Homo sapiens) (UniProt O14920); assay: Inhibition of IKK-beta assessed as residual enzyme activity at 10 uM relative to untreated control; procedure, shortened: as §1
# T3 sequence (whole entry): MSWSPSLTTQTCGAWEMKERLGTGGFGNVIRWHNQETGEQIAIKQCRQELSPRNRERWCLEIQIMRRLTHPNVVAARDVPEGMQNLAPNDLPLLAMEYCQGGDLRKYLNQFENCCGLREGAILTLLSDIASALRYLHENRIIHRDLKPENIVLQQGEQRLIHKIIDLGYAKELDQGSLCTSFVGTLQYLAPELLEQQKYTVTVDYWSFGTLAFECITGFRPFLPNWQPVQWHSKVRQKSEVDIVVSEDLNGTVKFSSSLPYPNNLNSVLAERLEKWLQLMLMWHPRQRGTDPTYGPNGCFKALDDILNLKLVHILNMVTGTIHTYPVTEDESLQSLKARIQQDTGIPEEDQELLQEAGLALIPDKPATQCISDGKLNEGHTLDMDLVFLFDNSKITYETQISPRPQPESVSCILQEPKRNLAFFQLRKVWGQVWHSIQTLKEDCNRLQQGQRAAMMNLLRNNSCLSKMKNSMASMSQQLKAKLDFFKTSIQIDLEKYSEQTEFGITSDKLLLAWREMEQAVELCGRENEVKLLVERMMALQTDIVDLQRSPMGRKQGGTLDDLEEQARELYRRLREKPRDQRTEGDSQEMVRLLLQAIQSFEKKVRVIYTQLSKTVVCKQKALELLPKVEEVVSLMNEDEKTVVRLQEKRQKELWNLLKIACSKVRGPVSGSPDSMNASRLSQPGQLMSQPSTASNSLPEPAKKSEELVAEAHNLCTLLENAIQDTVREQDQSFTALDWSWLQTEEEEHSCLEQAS
# [7] = target: Serine/threonine-protein kinase pim-2 (Homo sapiens) (UniProt Q9P1W9); assay: Inhibition of Pim-2 assessed as residual enzyme activity at 10 uM relative to untreated control
# Chain of Serine/threonine-protein kinase pim-2 (Homo sapiens) (Q9P1W9 whole entry, looked up): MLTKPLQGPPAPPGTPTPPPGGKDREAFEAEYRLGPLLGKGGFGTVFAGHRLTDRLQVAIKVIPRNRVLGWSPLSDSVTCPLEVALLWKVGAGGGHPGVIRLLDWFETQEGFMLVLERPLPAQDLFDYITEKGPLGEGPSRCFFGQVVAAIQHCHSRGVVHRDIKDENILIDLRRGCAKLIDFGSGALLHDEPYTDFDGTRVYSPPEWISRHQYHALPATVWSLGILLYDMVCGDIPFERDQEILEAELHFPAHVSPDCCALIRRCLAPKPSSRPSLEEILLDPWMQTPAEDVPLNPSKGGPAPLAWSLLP
# [8] = system: MKK1 (Oryctolagus cuniculus); assay: Inhibition of MKK1 assessed as residual enzyme activity at 10 uM relative to untreated control
# [9] = system: ROCK2 (Rattus norvegicus); assay: Inhibition of ROCK2 assessed as residual enzyme activity at 10 uM relative to untreated control
# Chain of Homeodomain-interacting protein kinase 2 (Homo sapiens) (Q9H2X6 whole entry, looked up): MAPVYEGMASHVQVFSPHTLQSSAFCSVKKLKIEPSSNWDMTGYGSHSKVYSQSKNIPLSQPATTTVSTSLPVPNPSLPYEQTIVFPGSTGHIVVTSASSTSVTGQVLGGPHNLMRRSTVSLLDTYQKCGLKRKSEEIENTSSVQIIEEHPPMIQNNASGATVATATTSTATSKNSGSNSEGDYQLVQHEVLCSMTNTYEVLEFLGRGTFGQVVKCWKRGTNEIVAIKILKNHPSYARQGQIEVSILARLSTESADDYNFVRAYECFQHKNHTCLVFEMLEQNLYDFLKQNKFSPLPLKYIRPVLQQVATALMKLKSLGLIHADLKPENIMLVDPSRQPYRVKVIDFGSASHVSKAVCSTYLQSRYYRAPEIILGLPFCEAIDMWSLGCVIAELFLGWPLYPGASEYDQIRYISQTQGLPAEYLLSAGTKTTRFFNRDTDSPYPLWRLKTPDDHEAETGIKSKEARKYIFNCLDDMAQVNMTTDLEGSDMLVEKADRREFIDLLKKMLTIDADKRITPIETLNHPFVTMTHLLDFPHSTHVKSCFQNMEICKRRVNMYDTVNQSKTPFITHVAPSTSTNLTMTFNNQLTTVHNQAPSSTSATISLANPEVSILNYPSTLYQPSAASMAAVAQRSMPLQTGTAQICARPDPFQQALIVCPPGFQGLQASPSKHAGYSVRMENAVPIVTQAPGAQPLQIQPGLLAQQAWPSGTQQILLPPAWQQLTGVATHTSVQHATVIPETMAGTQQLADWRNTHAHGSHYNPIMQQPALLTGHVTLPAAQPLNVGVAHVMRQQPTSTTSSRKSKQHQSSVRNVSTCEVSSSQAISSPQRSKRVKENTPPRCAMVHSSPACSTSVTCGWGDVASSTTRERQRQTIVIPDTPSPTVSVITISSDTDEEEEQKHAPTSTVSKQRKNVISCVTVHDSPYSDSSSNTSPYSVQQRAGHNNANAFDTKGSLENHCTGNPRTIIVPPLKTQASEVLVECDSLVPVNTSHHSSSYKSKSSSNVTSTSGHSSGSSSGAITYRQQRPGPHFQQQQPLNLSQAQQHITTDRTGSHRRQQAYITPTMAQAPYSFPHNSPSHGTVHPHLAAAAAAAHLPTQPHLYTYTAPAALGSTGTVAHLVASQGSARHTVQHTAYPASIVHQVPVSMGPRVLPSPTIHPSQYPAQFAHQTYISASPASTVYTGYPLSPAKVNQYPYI
SMILES,Activity [1],Activity [2],Activity [3],Activity [4],Activity [5],Activity [6],Activity [7],Activity [8],Activity [9]
c1ccc2c(c1)[nH]c1c2ccc2cc[nH]c21,59%,82%,95%,111%,58%,106%,62%,87%,86%
O=Cc1c[nH]c2c1ccc1c3ccccc3[nH]c12,,64%,60%,88%,22%,71%,,,
O=Cc1c[nH]c2ccc3c4ccccc4[nH]c3c12,95%,105%,83%,96%,101%,108%,102%,104%,86%
c1ccc2c(c1)[nH]c1c3cc[nH]c3ccc21,72%,102%,96%,102%,76%,110%,77%,75%,89%
